In ChEMBL document CHEMBL5055637, “Novel C-3-(N-alkyl-aryl)-aminomethyl rifamycin SV derivatives exhibit activity against rifampicin-resistant Mycobacterium tuberculosis RpoBS522L strain and display a different binding mode at the RNAP β-subunit site compared to rifampicin” (2021):
Converted amounts (≈) assume the structure as drawn.

What was measured:
Type in all cases: functional
Settings in all cases: time 5 day
[1] = tested on: Mycobacterium tuberculosis; test: Antitubercular activity against rifampicin resistant Mycobacterium tuberculosis ATCC 35838 harboring RpoBS531L mutant assessed as bacterial growth inhibition measured after 5 days by serial dilution method
In short: (§1)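 Strains grown in Middlebrook 7H9 with OADC supplement and 0.05% w/v Tween 80. Compounds tested as 10-point 2-fold serial dilutions. Growth read as OD590 after 5 days in 7H9-OADC-Tw. Levenberg-Marquardt curve fitting gave MIC90, the concentration inhibiting growth by 90% relative to controls. Run in triplicate.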

[2] = tested on: Mycobacterium tuberculosis; test: Antitubercular activity against rifampicin resistant Mycobacterium tuberculosis HN878 harboring RpoBH455D mutant assessed as bacterial growth inhibition measured after 5 days by serial dilution method; in short: as §1
[3] = tested on: Mycobacterium tuberculosis H37Rv; test: Antitubercular activity against rifampicin resistant Mycobacterium tuberculosis H37Rv harboring RpoBS522L mutant assessed as bacterial growth inhibition measured after 5 days by serial dilution method; in short: as §1

Structure (SMILES) | MIC90 [1] [µM] | MIC90 [2] [µM] | MIC90 [3] [µM]
CO[C@H]1/C=C/O[C@@]2(C)Oc3c(C)c(O)c4c(O)c(c(CN5CCN(CCO)CC5)c(O)c4c3C2=O)NC(=O)/C(C)=C\C=C\[C@H](C)[C@H](O)[C@@H](C)[C@@H](O)[C@@H](C)[C@H](OC(C)=O)[C@@H]1C | >20 | >20 | 4.7 (≈ 3.95 µg/mL)
CO[C@H]1/C=C/O[C@@]2(C)Oc3c(C)c(O)c4c(O)c(c(CNCCc5c[nH]c6ccccc56)c(O)c4c3C2=O)NC(=O)/C(C)=C\C=C\[C@H](C)[C@H](O)[C@@H](C)[C@@H](O)[C@@H](C)[C@H](OC(C)=O)[C@@H]1C | >20 | >20 | 3.1 (≈ 2.7 µg/mL)
CO[C@H]1/C=C/O[C@@]2(C)Oc3c(C)c(O)c4c(O)c(c(CNCc5ccncc5)c(O)c4c3C2=O)NC(=O)/C(C)=C\C=C\[C@H](C)[C@H](O)[C@@H](C)[C@@H](O)[C@@H](C)[C@H](OC(C)=O)[C@@H]1C | >20 | >20 | 6.7 (≈ 5.48 µg/mL)
CO[C@H]1/C=C/O[C@@]2(C)Oc3c(C)c(O)c4c(O)c(c(CNCCc5ccc(O)cc5)c(O)c4c3C2=O)NC(=O)/C(C)=C\C=C\[C@H](C)[C@H](O)[C@@H](C)[C@@H](O)[C@@H](C)[C@H](OC(C)=O)[C@@H]1C | >20 | >20 | 5.8 (≈ 4.91 µg/mL)
COC(=O)c1ccc(CNCc2c3c(O)c4c(O)c(C)c5c(c4c2O)C(=O)[C@@](C)(O/C=C/[C@H](OC)[C@@H](C)[C@@H](OC(C)=O)[C@H](C)[C@H](O)[C@H](C)[C@@H](O)[C@@H](C)/C=C/C=C(/C)C(=O)N3)O5)cc1 | >20 | >20 | 7.7 (≈ 6.74 µg/mL)
CO[C@H]1/C=C/O[C@@]2(C)Oc3c(C)c(O)c4c(O)c(c(CNCc5cccs5)c(O)c4c3C2=O)NC(=O)/C(C)=C\C=C\[C@H](C)[C@H](O)[C@@H](C)[C@@H](O)[C@@H](C)[C@H](OC(C)=O)[C@@H]1C | >20 | 14 (≈ 11.5 µg/mL) | 8 (≈ 6.58 µg/mL)
NNC(=O)c1ccncc1 [ISONIAZID] | 0.55 (≈ 0.0754 µg/mL) | 0.62 (≈ 0.085 µg/mL) | 0.29 (≈ 0.0398 µg/mL)
CO[C@H]1/C=C/O[C@@]2(C)Oc3c(C)c(O)c4c(O)c(c(CNCc5ccc(S(C)(=O)=O)cc5)c(O)c4c3C2=O)NC(=O)/C(C)=C\C=C\[C@H](C)[C@H](O)[C@@H](C)[C@@H](O)[C@@H](C)[C@H](OC(C)=O)[C@@H]1C | >20 | >20 | 3.2 (≈ 2.86 µg/mL)
CO[C@H]1/C=C/O[C@@]2(C)Oc3c(C)c(O)c4c(O)c(c(/C=N/N5CCN(C)CC5)c(O)c4c3C2=O)NC(=O)/C(C)=C\C=C\[C@H](C)[C@H](O)[C@@H](C)[C@@H](O)[C@@H](C)[C@H](OC(C)=O)[C@@H]1C [RIFAMPIN] | >8 | >8 | >8
CO[C@H]1/C=C/O[C@@]2(C)Oc3c(C)c(O)c4c(O)c(c(CNCc5ccccc5)c(O)c4c3C2=O)NC(=O)/C(C)=C\C=C\[C@H](C)[C@H](O)[C@@H](C)[C@@H](O)[C@@H](C)[C@H](OC(C)=O)[C@@H]1C | >20 | 9.9 (≈ 8.09 µg/mL) | 12 (≈ 9.8 µg/mL)
CO[C@H]1/C=C/O[C@@]2(C)Oc3c(C)c(O)c4c(O)c(c(CNCc5ccco5)c(O)c4c3C2=O)NC(=O)/C(C)=C\C=C\[C@H](C)[C@H](O)[C@@H](C)[C@@H](O)[C@@H](C)[C@H](OC(C)=O)[C@@H]1C | >20 | 16 (≈ 12.9 µg/mL) | >20
